Values after ≈ are worked out from the molar mass of the structure shown.
Test system: Mycobacterium tuberculosis
Test: Antitubercular activity against Mycobacterium tuberculosis H37Rv measured on day 7 post dose by microplate alamar blue assay
Format: functional
Conditions: 168 h
How it was run: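 MABA against H37Rv in 7H12 medium, two-fold dilutions, final 0.05–5 or 0.004–1 µg/mL (DMSO stocks 5 or 2 mg/mL). Inoculum 2×10⁵ cfu/mL, 37 °C. On day 7, Tween 80 and Alamar Blue added; fluorescence (ex 530/em 590) read after 16–24 h. MIC = interpolated lowest concentration giving ≥90% fluorescence reduction versus bacteria-only controls. INH and RIF as controls.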

| SMILES | MIC90 [µg/mL] |
| --- | --- |
| CCc1nn2ccc(Cl)cc2c1C(=O)NCc1ccc(-c2ccc(OC(F)(F)F)cc2)nc1 | 0.2 (≈ 0.421 µM) |
| CCc1nn2ccc(Cl)cc2c1C(=O)NCC1CCN(CC23CC4CC(CC(C4)C2)C3)CC1 | > 1 |
| Cc1ccn2nc(C)c(C(=O)NCc3ccc(N4CCC(Oc5ccc(OC(F)(F)F)cc5)CC4)cc3)c2c1 | 0.006 (≈ 0.0111 µM) |
| CCc1nn2ccc(Cl)cc2c1C(=O)NC/C=C(\C)CCC=C(C)C | 0.17 (≈ 0.472 µM) |
| Cc1ccn2nc(C)c(C(=O)NCc3ccc(OC(F)(F)F)cc3)c2c1 | 0.91 (≈ 2.5 µM) |
| NNC(=O)c1ccncc1 [ISONIAZID] | 0.1 (≈ 0.729 µM) |
| CO[C@H]1/C=C/O[C@@]2(C)Oc3c(C)c(O)c4c(O)c(c(/C=N/N5CCN(C)CC5)c(O)c4c3C2=O)NC(=O)/C(C)=C\C=C\[C@H](C)[C@H](O)[C@@H](C)[C@@H](O)[C@@H](C)[C@H](OC(C)=O)[C@@H]1C [RIFAMPIN] | 0.003 (≈ 0.00365 µM) |
